Data published in ChEMBL document CHEMBL1124035, “1-Amino-substituted 4-methyl-5H-pyrido[4,3-b]indoles (gamma-carbolines) as tricyclic analogues of ellipticines: a new class of antineoplastic agents” (1988).

Assays:
[1] = test system: Mus musculus; assay: Median survival day in P388 cell line when a dose of 50 mg/kg administered intravenously to mice; format: functional; conditions: route intravenous
Method in brief: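 P388 leukaemia in CDF1 hybrid mice, 10 per group. At D0, 10^6 viable cells were inoculated ip, followed by a single iv dose on D1. Weight change, median survival day, T/C (treated/control median survival × 100) and survivors at D30 were recorded.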

[2] = test system: Mus musculus; assay: Median survival day of L1210 (iv) to L1210 leukemia model when a dose of 20 mg/kg administered intravenously to mice; format: functional
Method in brief: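 L1210 leukaemia in CDF1 hybrid male or female mice, 10 per group. At D0, 10^5 viable cells were inoculated ip, followed by a single iv dose on D1. Median survival day was recorded, and T/C was calculated as treated/control median survival × 100.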

[3] = test system: Mus musculus; assay: Survivors at day D38 when a dose of 50 mg/kg administered intravenously to C38 adenocarcinoma mice model on D1 when tested in 10 mice; format: functional; conditions: route intravenous
Method in brief: (§1)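 Hybrid BDF1 mice, 10 per test, were implanted sc with a standard 3-mm³ fragment of C38 colon adenocarcinoma. Drug was given iv either on D1 alone or on D2 and D9. Animals were followed per NCI (Geran) protocol.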

[4] = test system: Mus musculus; assay: Survivors at day 60 when a dose of 2.5 mg/kg to B16 melanoma infected when tested in 10 mice; format: functional
[5] = test system: Mus musculus; assay: Survivors at day D32 when a dose of 50 mg/kg administered intravenously to mice (C38 adenocarcinoma cell lines) when tested in 10 mice; format: functional; conditions: route intravenous; method in brief: as §1
[6] = test system: Mus musculus; assay: Survivors at day D32 when a dose of 25 mg/kg administered intravenously to mice (C38 adenocarcinoma cell lines) when tested in 10 mice; format: functional; conditions: route intravenous; method in brief: as §1
[7] = test system: Mus musculus; assay: Antitumor activity against P388 cells at a dose of 20 mg/kg administered intraperitoneally to mice; format: functional; conditions: route intraperitoneal
[8] = test system: Mus musculus; assay: Survivors at day 60 when a dose of 5 mg/kg to B16 melanoma infected when tested in 10 mice; format: functional
[9] = test system: Mus musculus; assay: Survivors at day 30 when a dose of 20 mg/kg to P388 leukemia model; 0/10; format: functional
[10] = test system: Mus musculus; assay: Weight change in g when a dose of 2.5 mg/kg administered intraperitoneally in B-16 melanoma infected mice; format: functional; conditions: route intraperitoneal
Method in brief: (§2)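 Hybrid BDF1 mice were inoculated ip at D0 with 0.5 mL of B16 melanoma homogenate (1 g tumor in 10 mL physiological serum). Drug was given ip daily on days 1-9, with cis-platinum 0.5 mg/kg as positive control on the same schedule.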

[11] = test system: Mus musculus; assay: Antitumor activity against P388 cells at a dose of 20 mg/kg administered intraperitoneally P388 Leukemia model; format: functional; conditions: route intraperitoneal
Method in brief: (§3)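 Mice were inoculated ip with 10^6 P388 leukemia cells at D0, then given a single ip drug dose on D1. Weight change was recorded. T/C % = median survival day of treated / controls × 100; survivors counted at D30; 10 mice per dose group, 20 controls.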

[12] = test system: Mus musculus; assay: Antitumor activity against P388 cells at a dose of 80 mg/kg administered intraperitoneally P388 Leukemia model; format: functional; conditions: route intraperitoneal; method in brief: as §3
[13] = test system: Mus musculus; assay: Weight change in g when a dose of 5 mg/kg administered intraperitoneally in B-16 melanoma infected mice; format: functional; conditions: route intraperitoneal; method in brief: as §2
[14] = test system: Mus musculus; assay: Survivors at day 60 when a dose of 20 mg/kg to B16 melanoma infected mice; 5/10; format: functional
[15] = test system: Mus musculus; assay: Antitumor activity against P388 cells at a dose of 10 mg/kg administered intraperitoneally P388 Leukemia model; format: functional; conditions: route intraperitoneal; method in brief: as §3
[16] = test system: Mus musculus; assay: Median survival day in B16 melanoma cell line when a dose of 20 mg/kg administered intraperitoneally to mice; format: functional; conditions: route intraperitoneal
Method in brief: (§4)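 B16 melanoma in hybrid BD F1 mice. At D0 each mouse was inoculated ip with 0.5 mL of homogenate made from 1 g of tumour in 10 mL of physiological serum. Compounds were given ip daily at the stated doses for 9 days (D1-9), with cis-platinum 0.5 mg/kg under the same schedule as positive control.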

[17] = test system: Mus musculus; assay: Median survival day in B16 melanoma cell line when a dose of 5 mg/kg administered intraperitoneally to mice; format: functional; conditions: route intraperitoneal; method in brief: as §4
[18] = test system: Mus musculus; assay: Antitumor activity against P388 leukemia in mice at a dose of 20 mg/kg administered intraperitoneally; format: functional, organism-based; design: dose 20 mg/kg
Method in brief: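 CDF1 hybrid male or female mice, 10 per group, were inoculated ip with 10^6 viable P388 cells on day 0. Drugs in distilled water were given ip (0.1 mL/10 g body weight) daily D1-5. Vehicle, 5-fluorouracil and BD 84 were given the same way. T/C = median survival day of treated / controls × 100; T/C > 128% was significant; cures counted at D60.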

[19] = test system: Mus musculus; assay: Antitumor activity against P388 cells at a dose of 40 mg/kg administered intraperitoneally to P388 leukemia model; format: functional; conditions: route intraperitoneal; method in brief: as §3
[20] = test system: Mus musculus; assay: Survivors at day 30 when a dose of 50 mg/kg administered intravenously to P388 leukemia mice model; 0/10; format: functional; conditions: route intravenous
[21] = test system: Mus musculus; assay: Antitumor activity against C38 adenocarcinoma cells at a dose of 75 mg/kg administered intravenously to mice; tumor volume at D32 (T/C); format: functional, MC-38; conditions: route intravenous
Method in brief: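 Hybrid BD F1 mice, 10 per group, were implanted sc with a standard 3-mm3 C38 colon adenocarcinoma fragment. Drugs were given iv at the stated doses on D1 or on D2 + D9. Read-out was tumor size in treated versus control mice (T/C) at the day stated.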

[22] = test system: Mus musculus; assay: Antitumor activity against L1210 leukemia mice model at a dose of 20 mg/kg administered intravenously; format: functional; conditions: route intravenous
Method in brief: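 P388 (10^6 cells) or L1210 (10^5 cells) leukemia was inoculated ip in mice at D0, followed by a single iv drug treatment on D1. Weight change was recorded. T/C % = median survival day of treated / controls × 100; survivors noted at D30; 10-15 mice per group.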

[23] = test system: Mus musculus; assay: Median survival day of B16 melanoma infected mice when a dose of 2.5 mg/kg administered intraperitoneally; format: functional; conditions: route intraperitoneal; method in brief: as §4
[24] = test system: Mus musculus; assay: Survivors at day D32 when a dose of 75 mg/kg administered intravenously to C38 adenocarcinoma mice models; 10/10; format: functional; conditions: route intravenous; method in brief: as §1
[25] = test system: Mus musculus; assay: Weight change in g when a dose of 40 mg/kg intravenous administration to L1210 leukemia mice model; format: functional
Method in brief: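 Mice received 10^5 L1210 leukemia cells ip at D0, then a single iv drug dose at D1. Read-outs were weight change (g), median survival day, T/C % and survivors at D30.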

[26] = test system: Mus musculus; assay: Median survival day of B16 melanoma infected mice when a dose of 1.25 mg/kg administered intraperitoneally; format: functional; conditions: route intraperitoneal; method in brief: as §4
[27] = test system: Mus musculus; assay: Weight change in g when a dose of 40 mg/kg administered intraperitoneally to P388 leukemia model; conditions: route intraperitoneal
[28] = test system: Mus musculus; assay: Median tumoral volume of C38 adenocarcinoma model when a dose of 100 mg/kg administered intravenously on D1 to mice; format: functional; conditions: route intravenous
Method in brief: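 Geran protocol in hybrid BDF1 mice, 10 per test, implanted sc with a standard 3-mm³ fragment of C38 colon adenocarcinoma. Drug was given iv at the stated doses on D1, or on D2 + D9, and tumor growth was followed.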

[29] = test system: Mus musculus; assay: Survivors at day D30 when a dose of 40 mg/kg administered intravenously to L1210 leukemia mice model; 0/10; format: functional; conditions: route intravenous
[30] = test system: Mus musculus; assay: Survivors at day D38 when a dose of 100 mg/kg administered intravenously to C38 adenocarcinoma cell lines on D1 to mice; 10/10; format: functional, MC-38; conditions: route intravenous; method in brief: as §1

Cc1cnc(NCCCN(C)C)c2c3cc(O)ccc3n(C)c12
Median survival day [1]: 17.75 | Median survival day [2]: 14 | Survivors [3]: 10 | Survivors [4]: 0 | Survivors [5]: 10 | Survivors [6]: 10 | T/C [7]: 164% | Survivors [8]: 1

CCN(CC)CCCNc1[nH]cc(C)c2nc3ccc(O)cc3c1-2
Survivors [9]: 0 | Weight change [10]: 3.6 g | T/C [11]: 139% | T/C [12]: 20% | Weight change [13]: -0.1 g | Survivors [14]: 5 | T/C [15]: 129% | Median survival day [16]: 58 | Median survival day [17]: 48

CCN(CC)CCCNc1ncc(C)c2c1c1cc(O)ccc1n2C
T/C [18]: Toxic | T/C [19]: 202% | Survivors [20]: 0 | Tumor volume [21]: 13% | T/C [22]: 132% | Median survival day [23]: 35.25 | Survivors [24]: 10 | Weight change [25]: -0.2 g | Median survival day [26]: 32.25 | Weight change [27]: -5.2 g | Median tumoral volume [28]: 3.24 cm*3 | Survivors [29]: 0 | Survivors [30]: 10
